The target in this data set is Toll-like receptor 4/MD-2 (Homo sapiens, UniProt O00206+Q9Y6Y9). Description: Activation of TLR4/MD2 (unknown origin) expressed in HEK293 cells co-expressing CD14 assessed as induction of MyD88-dependent NF-kappaB activity after 24 hrs by NF-kappaB SEAP reporter gene assay. Type of data set: cell-based. The conditions noted are these: hek293, 24 h. The gist of the method:
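HEK293 cells stably transfected with human TLR4, MD-2, CD14 and an NF-κB-inducible promoter driving secreted embryonic alkaline phosphatase (SEAP). Compounds formulated at 2 mg/mL in 2% aq. glycerol (stock), applied as a dose response for 24 h. Read-out was relative SEAP activity in cell culture supernatants.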
Chain of Toll-like receptor 4/MD-2 (O00206 whole entry): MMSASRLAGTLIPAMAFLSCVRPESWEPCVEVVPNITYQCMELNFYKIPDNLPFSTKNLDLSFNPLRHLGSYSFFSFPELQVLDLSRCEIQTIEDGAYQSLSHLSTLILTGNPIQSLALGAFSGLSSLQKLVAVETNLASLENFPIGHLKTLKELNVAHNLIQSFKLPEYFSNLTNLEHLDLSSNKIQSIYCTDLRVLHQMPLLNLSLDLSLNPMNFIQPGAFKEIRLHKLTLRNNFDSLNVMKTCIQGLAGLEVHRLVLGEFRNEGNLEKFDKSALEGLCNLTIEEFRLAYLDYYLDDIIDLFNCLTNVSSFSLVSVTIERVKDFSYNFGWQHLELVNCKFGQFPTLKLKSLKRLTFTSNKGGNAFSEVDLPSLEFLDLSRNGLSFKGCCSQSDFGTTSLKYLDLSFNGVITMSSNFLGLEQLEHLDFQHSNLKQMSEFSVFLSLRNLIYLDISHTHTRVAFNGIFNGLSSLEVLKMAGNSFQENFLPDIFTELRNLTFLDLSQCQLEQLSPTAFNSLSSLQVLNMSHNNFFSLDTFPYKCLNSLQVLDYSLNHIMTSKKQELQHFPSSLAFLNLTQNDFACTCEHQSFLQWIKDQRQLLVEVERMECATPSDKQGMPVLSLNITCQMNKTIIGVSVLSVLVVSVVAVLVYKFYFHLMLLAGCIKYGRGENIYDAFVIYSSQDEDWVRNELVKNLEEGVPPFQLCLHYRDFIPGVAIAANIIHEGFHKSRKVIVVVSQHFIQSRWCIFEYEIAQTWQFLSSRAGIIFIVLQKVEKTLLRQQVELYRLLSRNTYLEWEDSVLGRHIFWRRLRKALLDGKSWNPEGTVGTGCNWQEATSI
Chain of Toll-like receptor 4/MD-2 (Q9Y6Y9 whole entry): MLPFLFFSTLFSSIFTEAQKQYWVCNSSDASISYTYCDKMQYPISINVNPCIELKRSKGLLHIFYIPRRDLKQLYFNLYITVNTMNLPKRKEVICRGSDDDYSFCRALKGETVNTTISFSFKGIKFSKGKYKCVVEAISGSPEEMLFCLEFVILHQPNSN
As to `CCCCCCCCCCC[C@H](CC(=O)N[C@H]1[C@H](OC[C@@H](NC(=O)C[C@@H](CCCCCCCCCCC)OC(=O)CCCCCCCCC)C(=O)O)O[C@H](CO)[C@@H](OP(=O)(O)O)[C@@H]1OC(=O)C[C@@H](CCCCCCCCCCC)OC(=O)CCCCCCCCC)OCCCCCCCCCC`, the Activity result is “Non-toxic”.
The result for `CCCCCCCCCCC[C@H](CC(=O)N[C@H]1[C@H](OC[C@H](NC(=O)C[C@@H](CCCCCCCCCCC)OC(=O)CCCCCCCCC)C(=O)O)O[C@H](CO)[C@@H](OP(=O)(O)O)[C@@H]1OC(=O)C[C@@H](CCCCCCCCCCC)OC(=O)CCCCCCCCC)OC(=O)CCCCCCCCC` reads “Toxic”; that for `CCCCCCCCCCC[C@H](CC(=O)N[C@H](CO[C@@H]1O[C@H](CO)[C@@H](OP(=O)(O)O)[C@H](OC(=O)C[C@@H](CCCCCCCCCCC)OC(=O)CCCCCCCCC)[C@H]1NC(=O)C[C@@H](CCCCCCCCCCC)OC(=O)CCCCCCCCC)C(=O)O)OCCCCCCCCCC`, “Non-toxic”.
On to `CCCCCCCCCCC[C@H](CC(=O)N[C@H]1[C@H](OC[C@@H](NC(=O)C[C@@H](CCCCCCCCCCC)OCCCCCCCCCC)C(=O)O)O[C@H](CO)[C@@H](OP(=O)(O)O)[C@@H]1OC(=O)C[C@@H](CCCCCCCCCCC)OC(=O)CCCCCCCCC)OCCCCCCCCCC`, for which the Activity entry is reported as “Non-toxic”.
Under `CCCCCCCCCCC[C@H](CC(=O)N[C@H]1[C@H](OC[C@@H](NC(=O)C[C@@H](CCCCCCCCCCC)OCCCCCCCCCC)C(=O)O)O[C@H](CO)[C@@H](OP(=O)(O)O)[C@@H]1OC(=O)C[C@@H](CCCCCCCCCCC)OCCCCCCCCCC)OCCCCCCCCCC` stands “Non-toxic”; under `CCCCCCCCCCC[C@H](CC(=O)N[C@H]1[C@H](OC[C@H](NC(=O)C[C@@H](CCCCCCCCCCC)OCCCCCCCCCC)C(=O)O)O[C@H](CO)[C@@H](OP(=O)(O)O)[C@@H]1OC(=O)C[C@@H](CCCCCCCCCCC)OCCCCCCCCCC)OCCCCCCCCCC`, “Toxic”; under `CCCCCCCCCCC[C@H](CC(=O)N[C@H]1[C@H](OC[C@@H](NC(=O)C[C@@H](CCCCCCCCCCC)OC(=O)CCCCCCCCC)C(=O)O)O[C@H](CO)[C@@H](OP(=O)(O)O)[C@@H]1OC(=O)C[C@@H](CCCCCCCCCCC)OC(=O)CCCCCCCCC)OC(=O)CCCCCCCCC`, “Toxic”.
The result for `CCCCCCCCCCC[C@H](CC(=O)N[C@H](CO[C@@H]1O[C@H](CO)[C@@H](OP(=O)(O)O)[C@H](OC(=O)C[C@@H](CCCCCCCCCCC)OCCCCCCCCCC)[C@H]1NC(=O)C[C@@H](CCCCCCCCCCC)OC(=O)CCCCCCCCC)C(=O)O)OCCCCCCCCCC` reads “Toxic”; that for `CCCCCCCCCCCCCC(=O)O[C@H](CCCCCCCCCCC)CC(=O)N[C@H]1[C@H](OC[C@H](NC(=O)C[C@@H](CCCCCCCCCCC)OC(=O)CCCCCCCCCCCCC)C(=O)O)O[C@H](CO)[C@@H](OP(=O)(O)O)[C@@H]1OC(=O)C[C@@H](CCCCCCCCCCC)OC(=O)CCCCCCCCCCCCC`, “Non-toxic”.
`CCCCCCCCCCC[C@H](CC(=O)O[C@@H]1[C@@H](NC(=O)C[C@@H](CCCCCCCCCCC)OC(=O)CCCCCCCCC)[C@H](OC[C@@H](NC(=O)C[C@@H](CCCCCCCCCCC)OC(=O)CCCCCCCCC)C(=O)O)O[C@H](CO)[C@H]1OP(=O)(O)O)OCCCCCCCCCC`: the Activity result was “Toxic”.
Under `CCCCCCCCCCC[C@H](CC(=O)N[C@H]1[C@H](OC[C@@H](NC(=O)C[C@@H](CCCCCCCCCCC)OC(=O)CCCCCCCCC)C(=O)O)O[C@H](CO)[C@@H](OP(=O)(O)O)[C@@H]1OC(=O)C[C@@H](CCCCCCCCCCC)OCCCCCCCCCC)OCCCCCCCCCC` stands “Toxic”.

Source of the values: ChEMBL document CHEMBL3352303, “Characterization of TRIF selectivity in the AGP class of lipid A mimetics: role of secondary lipid chains” (Bioorg Med Chem Lett, 2015).
